High-throughput results as filed in PubChem BioAssay.
LMPTP block: LMPTP phosphatase inhibitors, primary screen, biochemical, fluorescence intensity, uHTS; inhibition, % at 20 µM; recombinant LMPTP-A, OMFP fluorogenic substrate; Low molecular weight phosphotyrosine protein phosphatase (Homo sapiens), P24666; AID 651560, 2012; hit rate 0.22% among 360,000;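 active means compounds that cut the enzyme signal by at least half of the control window in the single-dose screen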
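Assay system: LMPTP-A phosphatase enzyme | Input: 0.625 nM enzyme | Also added: Fluorogenic phosphatase substrate OMFP at 400 µM final | Compound dosing: One test concentration per compound, 20 µM, with 3% DMSO overall | Schedule: 50 min enzyme reaction at room temperature, protected from light | Signal: Fluorescence intensity | Benchmarks: no-enzyme and uninhibited controls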
Scp1 inh: Scp-1 phosphatase inhibitors, primary screen, biochemical, colorimetric, uHTS. Recombinant Scp1, phosphopeptide, malachite green phosphate absorbance. inhibition, % at 20 µM. AID 493091, 2011. Carboxy-terminal domain RNA polymerase II polypeptide A small phosphatase 1 (Homo …. hit rate 0.88% among 340,000;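 active means inhibition above about 50% at 20 µM, limit read from the data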
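Assay system: SCP-1 catalytic fragment, aa 76-261 | Buffer or medium: Tris acetate buffer pH 5.5 with MgCl2 and Tween-20 | Compound: One concentration, 20 µM, with 1.0% DMSO | Also added: Phospho 17-mer peptide substrate | Signal: Absorbance at 630 nm | Incubation: 45 min enzyme reaction at room temperature | Measure: % inhibition of SCP-1 phosphate liberation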
GRK2 aptamer HTS: compounds blocking aptamer binding on GRK2 – biochemical, human GRK2, bead flow cytometry, HTS, primary screen | FAM-aptamer displacement from GRK2 | inhibition of aptamer binding, % at 10 µM | AID 488847, 2010 | Beta-adrenergic receptor kinase 1 (Homo sapiens), P25098 | hit rate 0.59% among 330,000;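 active means inhibition of aptamer binding above 40%, roughly 3 SD of noise, on plates passing a quality check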;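 further: median bead fluorescence of bound FAM aptamer so fluorescent compounds give negative values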
DNMT1 block: human DNMT1 methyltransferase inhibitors, primary screen, biochemical, molecular beacon, fluorescence, HinP1I cleavage, uHTS. DNA (cytosine-5)-methyltransferase 1 (Homo sapiens), P26358. inhibition (reported as % activation of signal), % at 10 µM. hit rate 0.83% among 360,000. AID 588458, 2011; in the data active means inhibition above about 50%
SUMO1-SIM PPI: modulators of SUMO1 protein-protein interactions, primary screen, biochemical, uHTS; Small ubiquitin-related modifier 1 (Homo sapiens), P63165; SUMO1 binding to a labelled peptide, TR-FRET, 1 h; inhibition, % at 20 µM; hit rate 0.33% among 360,000; AID 602429, 2012; in the data active means inhibition above about 37%
Target sequence (P63165 whole entry, looked up): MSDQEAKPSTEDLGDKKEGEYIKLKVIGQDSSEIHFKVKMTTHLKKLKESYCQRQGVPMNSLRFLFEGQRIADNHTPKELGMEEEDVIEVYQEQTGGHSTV
STEP inh: STEP phosphatase inhibitors, primary screen, biochemical, fluorescence intensity, uHTS; hit rate 0.25% among 360,000; inhibition, % at 20 µM; recombinant STEP, OMFP fluorogenic substrate; Tyrosine-protein phosphatase non-receptor type 5 (Homo sapiens), P54829; AID 588621, 2011;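 active means inhibition at 20 µM, scaled per plate between control wells, above about 37%, limit read from the data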
Target sequence (P54829 whole entry, looked up): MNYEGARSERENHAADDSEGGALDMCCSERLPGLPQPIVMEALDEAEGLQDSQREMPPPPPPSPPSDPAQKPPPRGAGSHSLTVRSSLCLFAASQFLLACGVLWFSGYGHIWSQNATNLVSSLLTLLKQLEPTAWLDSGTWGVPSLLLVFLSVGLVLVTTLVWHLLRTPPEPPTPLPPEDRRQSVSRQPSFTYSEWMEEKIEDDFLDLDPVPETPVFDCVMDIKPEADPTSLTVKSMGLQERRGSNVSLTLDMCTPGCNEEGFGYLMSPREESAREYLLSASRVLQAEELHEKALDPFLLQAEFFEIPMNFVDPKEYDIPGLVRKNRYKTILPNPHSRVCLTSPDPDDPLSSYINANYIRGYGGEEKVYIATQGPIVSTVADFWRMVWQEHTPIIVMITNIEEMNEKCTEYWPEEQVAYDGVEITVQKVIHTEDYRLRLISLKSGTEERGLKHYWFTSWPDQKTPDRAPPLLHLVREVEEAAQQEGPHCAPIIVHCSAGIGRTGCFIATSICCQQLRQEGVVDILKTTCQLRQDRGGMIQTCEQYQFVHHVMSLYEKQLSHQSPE
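medium = Bis-Tris buffer pH 6.0, 2.5 mM DTT, 0.005% Tween 20 | test system = STEP (striatal-enriched tyrosine phosphatase) enzyme, cell-free | measure = normalized % inhibition | compound dosing = 20 µM, 1% DMSO | also added = 25 µM OMFP | schedule = reaction 20 min, ambient temperature | measured by = fluorescence read at 480 nm ex / 540 nm em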
GRK2 CP1: GRK2 aptamer-displacing inhibitors, retest, confirmation, biochemical, cherry pick 1, bead flow cytometry; shares compounds with GRK2 aptamer HTS; bead-bound GRK2, FAM-aptamer displacement; aptamer displacement, % at 10 µM; hit rate 4% among 2,000; AID 504451, 2011;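 active means aptamer displacement above 40%, near three times the noise of non-fluorescent compounds, on plates passing quality checks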;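 further: negative values mostly reflect intrinsic compound fluorescence rather than true enhancement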
Aptamer quench: counter-screen for GRK2 aptamer inhibitors: fluorescent aptamer quenchers; shares compounds with GRK2 aptamer HTS; Fluorescent RNA aptamer beads, quenching, flow cytometry; active compounds read high; fluorescence change (kMESF span), kMESF (no concentration beside the values); 110 tested, under 10 active; AID 504521;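 active means compounds whose bead fluorescence drops by more than 37 kMESF across the dose range, marking them as dye quenchers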
Aptamer quench SP: quenches fluorescent RNA aptamer, GRK2 hit artifact. 2,000 tested, under 10 active. shares compounds with GRK2 aptamer HTS. AID 504580. Carboxyfluorescein RNA aptamer on beads, flow cytometry quenching; active compounds read low. fluorescence response (% of DMSO), % at 10 µM;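 active means compounds that quench the bead-bound fluorescent RNA probe, cutting fluorescence to under half of the solvent control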;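 further: counterscreen run without GRK2 so only probe quenching by compound is measured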
Scp1 confirm: Scp-1 phosphatase inhibitors, retest, confirmation, biochemical, colorimetric, single concentration; shares compounds with Scp1 inh; recombinant SCP-1 catalytic domain, phosphate release, malachite green absorbance; inhibition, % at 20 µM; hit rate 61% among 2,500; AID 540281, 2011
Scp-1 MG ctr: colorimetric readout interference by compounds, confirmation, artefact control for Scp-1 inhibitor project, biochemical, single concentration. shares compounds with Scp1 inh. Colorimetric interference counterscreen, malachite green absorbance 630 nm. apparent inhibition (interference), % at 20 µM. 2,500 tested, under 10 active. AID 540313, 2011;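 further: compounds added after enzyme reaction finished so only phosphate colour detection is probed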
Scp1 DSF: Scp-1 binding by thermal shift, confirmation, orthogonal assay for Scp-1 inhibitor project, biophysical, differential scanning fluorimetry; shares compounds with Scp1 inh; thermal shift relative to vanadate control, % at 40 µM; Recombinant SCP1, Sypro Orange thermal shift Tm; hit rate 25% among 1,500;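 active means substances whose mean melting-temperature shift, as a percentage of the reference inhibitor's shift, reaches about 5.3%, limit read from the data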
DNMT1 confirm: DNMT1 methyltransferase inhibitor retest, confirmation, biochemical, molecular beacon, fluorescence, single concentration. shares compounds with DNMT1 block. inhibition, % at 10 µM. DNMT1 molecular beacon HinP1I cleavage. hit rate 8% among 2,300. AID 602385, 2012;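 active means average inhibition of at least 30% in the single-concentration confirmation test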
Beacon interf: counter-screen for DNMT1 inhibitors: spectral interference. shares compounds with DNMT1 block. DNMT1 molecular beacon spectral interference counterscreen, fluorescence 485/520. activation (fluorescence interference), % at 10 µM. hit rate 1% among 2,300. AID 602387;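 active means activation of at least 30% at 10 µM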;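 further: DNMT1 catalytic domain with a HinP1I cleavage step and a FAM/dabcyl DNA beacon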
STEP inh conf: STEP phosphatase inhibitor hit confirmation, biochemical, fluorescence intensity, single concentration | shares compounds with STEP inh | recombinant STEP, OMFP fluorogenic substrate | inhibition, % at 20 µM | hit rate 32% among 520 | AID 623866, 2012; call rule not given here
Numbers stand for hits; – = inactive; · = no result given. Hits are enriched below; roughly 2.1% of the tested compounds scored in any of these assays.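 How the source made its calls, unless noted: active means inhibition of at least 30% at 20 µM; inactive means the rest.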

SMILES	LMPTP block	Scp1 inh	GRK2 aptamer HTS	DNMT1 block	SUMO1-SIM PPI	STEP inh	Scp1 confirm	Scp-1 MG ctr	others
CCCCOc1ccc(-c2nnc(-c3ccncc3)o2)cc1	–	–	–	–	–	–	·	·
COc1ccc2oc(=O)c(C(=O)NCc3ccc(F)cc3)cc2c1	–	–	–	–	–	–	·	·
O=C(O)C1=C(C(=O)O)C2C=CC1C2	–	72	·	60	–	–	52	–	Scp1 DSF=–;DNMT1 confirm=–;Beacon interf=–
Cc1nn(CC(=O)NCCCN2CC(C)CC(C)C2)c(=O)c2cccn12 (stereo not given)	–	–	–	–	–	–	·	·
COC(=O)c1cc(-c2ccc(Br)cc2)n[nH]1	–	–	54	–	–	–	·	·	GRK2 CP1=–;Aptamer quench SP=–
O=C(NCCC1=CCCCC1)C1CCN(S(=O)(=O)N2CCCC2)CC1	–	–	–	–	–	–	·	·
Cc1ccc(C(=O)c2sc(Nc3ccccc3)c(C#N)c2N)cc1	–	–	–	–	–	–	·	·
O=C(CSc1nnc(Nc2ccccc2F)s1)NC(=O)CN1CCCC1=O	–	63	47	–	–	–	57	–	GRK2 CP1=–;Aptamer quench SP=–;Scp1 DSF=–
O=C(NCc1ccco1)C1CCCN1C(=O)Nc1ccccc1 (stereo not given)	–	–	–	–	–	–	·	·
CCOC(=O)Cc1csc(SCC(=O)Nc2sc3c(c2C(N)=O)CCC3)n1	–	83	–	95	–	–	68	–	Scp1 DSF=6.6;DNMT1 confirm=–;Beacon interf=–
O=C(N/N=C/c1ccc(Cl)cc1)c1ccc2c(c1)OCO2	–	103	59	–	–	93	91	–	GRK2 CP1=–;Aptamer quench SP=–;Scp1 DSF=–;STEP inh conf=–
Cc1cccc(N2CCN(S(=O)(=O)c3ccc4c(c3)C(C)(C)C(=O)N4C)CC2)c1C	–	85	–	76	–	–	69	–	Scp1 DSF=–;DNMT1 confirm=–;Beacon interf=–
CCOC(=O)[C@]12CCCC=C1N(CCc1ccc(OC)c(OC)c1)C(=O)[C@H](CC(=O)N1CCCC1)C2	–	·	·	·	–	·	·	·
COc1ccc([C@@H]2CC(=O)c3c(O)cc(O[C@@H]4O[C@H](CO[C@@H]5O[C@@H](C)[C@H](O)[C@@H](O)[C@H]5O)[C@@H](O)[C@H](O)[C@H]4O)cc3O2)cc1O	–	62	56	–	–	–	39	–	GRK2 CP1=–;Aptamer quench SP=–;Scp1 DSF=–
CCOC(=O)C1=CCN(S(=O)(=O)c2ccc(C)cc2)C1c1cccc(F)c1 (stereo not given)	–	·	·	–	–	–	·	·
CC1(C(=O)Nc2cccc(Oc3ccccc3)c2)Cc2c(-c3ccc4c(c3)OCO4)ccnc2O1 (stereo not given)	–	·	·	–	–	–	·	·
O=C(CCN1C(=O)/C(=C/c2ccc(Cl)cc2)SC1=S)Nc1ccc(C(=O)O)cc1	75.3	91.6	–	–	–	48.6	69.4	–	Scp1 DSF=–;STEP inh conf=–
Cc1ccc(S(=O)(=O)Cc2ccc(C(=O)O)o2)cc1	–	86	67	89	–	55	50	–	GRK2 CP1=64;Aptamer quench=–;Aptamer quench SP=–;Scp1 DSF=7.9;DNMT1 confirm=–;Beacon interf=–;STEP inh conf=50
Cc1cnc(-c2nc3ccccc3n2C(C(=O)NC(C)(C)C)c2ccccc2)cn1 (stereo not given)	–	·	·	·	–	·	·	·
O=C1CC(N2CCN(c3ccccc3)CC2)C(=O)N1c1cccc(Cl)c1 (stereo not given)	–	–	43	71	–	–	·	·	GRK2 CP1=–;Aptamer quench SP=–;DNMT1 confirm=–;Beacon interf=77
S=C1NCN(Cc2ccco2)CN1	–	–	–	–	–	–	·	·
CC(C)/C=C/C(=O)N1CCC(N2CCC(C(=O)NCC3CCCO3)CC2)CC1 (stereo not given)	–	·	·	50	–	–	·	·	DNMT1 confirm=–;Beacon interf=–
C/C(=N\NC(=O)c1ccc(OC2OCCOC2Oc2ccc(C(=O)N/N=C(\C)c3ccncc3)cc2)cc1)c1ccncc1 (stereo not given)	66	–	50	–	78	45	·	·	GRK2 CP1=–;Aptamer quench SP=–;STEP inh conf=–
O=C(/C=C/c1ccc(OC(F)F)cc1)OCC(=O)N1CCc2ccccc21	–	–	–	–	–	–	·	·
